Bioassay records: PubChem BioAssay, Broad Institute
Most compounds without a hit are left out; they make up all but 2.6% or so of the library.
MITF TRPM1 HTS = MITF TRPM1 promoter activation in melanoma cells; 300,000 compounds, 0.75% hits; SK-MEL-5 TRPM1-promoter luciferase, 24 h; % of positive control, neutral wells = 0; activation, % at 12.5 µM; AID 588334;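 active = mean activation of at least 80% with every replicate also reaching 80%; inconclusive = mean reaches 80% but some replicate falls short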;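 also: 0% = neutral control wells and 100% = parthenolide positive control wells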
Vif inh = blocks HIV Vif function. inhibition, % at 7.49 µM. HEK293T cells, Vif self-association by quenched fluorescence, imaging, 24 h. 340,000 compounds, 0.35% hits; in the data active = inhibition above about 50%, passing the limit was not always enough; inconclusive = no clear call, values can overlap the other calls; inactive = below about 31%
Wnt bcat act = Wnt/beta-catenin pathway activation | activation, % at 9.35 µM | 300,000 compounds, 1.2% hits | Wnt/beta-catenin reporter cell assay, activator, plate reader; in the data active = activation above about 30%, passing the limit was not always enough; inconclusive = no clear call, values can overlap the other calls;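 also: 0% = neutral control wells and 100% = positive control wells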
esBAF inh = inhibitors of esBAF chromatin remodeling in mouse ES cells; 350,000 compounds, 2% hits; reporter increase, % at 12.5 µM; Bmi1-luciferase knock-in reporter, 24 h; 100% = twice the neutral-well signal; in the data active = activation above about 40%; inconclusive = no clear call, values can overlap the other calls;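 also: 0% = median of the plate's neutral control wells and 100% = double that signal; a rise in the Bmi1 reporter signal indicates esBAF inhibition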
Xi reactivation = activators of X-chromosome reactivation in mouse fibroblasts | XiGFP mouse fibroblasts, % GFP-positive cells imaging, 3 d; cells co-treated with 5-aza-dC sensitizer; scaled so ellipticine positive control = 100% | activation, % at 7.58 µM | 360,000 compounds, 0.055% hits | AID 743238;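 active = mean normalized replicate activation at least 10% and every replicate at or above 10%; inconclusive = only one of the two criteria met; inactive = mean below 10% and not all replicates reach 10%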;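 also: 0% = median of on-plate neutral control wells and 100% = ellipticine 6 µM median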
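Schedule: 3 d treatment, 15 min room-temperature fixation; system: 68-5-11 XiGFP fibroblast line; buffer or medium: DMEM plus 5-aza-dC sensitizer; control set: ellipticine 6 µM positive control; compound: one concentration, pinned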
Active calls of the source: *; ? = inconclusive; nt = not tested or not shown.

SMILES	MITF TRPM1 HTS	Vif inh	Wnt bcat act	esBAF inh	Xi reactivation
Cc1ccc(-c2cn3c(n2)SCC3)cc1	23	23	65*	7	0
O=C1Nc2ccccc2S/C1=C/NCc1ccccc1Cl	15	0	nt	nt	0
Cc1c(OC(C)C(=O)N[C@H](C(=O)O)c2ccccc2)ccc2c3c(c(=O)oc12)CCCC3 (some centres not stated)	-5	20	-2	1	nt
CSc1cccc(-n2cc(-c3ccc4c(c3)OCO4)[nH]c2=O)c1	10	18	nt	45*	nt
O=C(C[C@@H]1C=C[C@H](NC(=O)c2cccc(F)c2)[C@@H](CO)O1)NCCN1CCCC1	nt	nt	nt	0	0
CCn1nc(C)c(/C=N/NC(=O)c2ccoc2C)c1C	?	8	nt	-7	nt
CS(=O)(=O)N1CCN(c2ccc(NC(=O)c3ccc(Br)o3)cc2)CC1	?	nt	57*	29	nt
O=C(C[C@@H]1C=C[C@H](NC(=O)c2ccccc2)[C@@H](CO)O1)NCc1ccc(Oc2ccccc2)cc1	nt	nt	nt	1	1
CCCN1[C@@H]2Cn3c(ccc(-c4cccnc4)c3=O)[C@H]1[C@@H](C(=O)NC1CCC1)[C@@H]2CO	nt	nt	nt	3	0
CN1CCN(C(=O)C[C@@H]2C=C[C@H](NC(=O)c3ccc4c(c3)OCO4)[C@@H](CO)O2)CC1	nt	nt	nt	4	0
Cc1ccc(S(=O)(=O)Nc2cccc3c2O[C@H](CN(C)S(=O)(=O)c2ccc(C)cc2)[C@H](C)CN([C@@H](C)CO)C3=O)cc1	nt	nt	nt	nt	0
C[C@H]1CN([C@@H](C)CO)C(=O)c2cccc(NC(=O)Nc3ccc4c(c3)OCO4)c2O[C@@H]1CN(C)S(=O)(=O)c1cccs1	nt	nt	nt	44*	0
COc1ccc(C(=O)NNC(=S)NC(=O)c2cccs2)cc1	-7	0	-6	nt	0
CC(C)NC(=O)N[C@@H]1CC[C@H](CCNC(=O)C2CCOCC2)O[C@@H]1CO	nt	nt	nt	0	0
O=C(Nc1ccccc1)N1CC(=O)N2[C@H](C1)[C@@H](c1ccc(C#Cc3cccnc3)cc1)[C@@H]2CO	nt	nt	nt	nt	0
Clc1ccc(-c2nc3n(n2)Cc2ccccc2-3)cc1	nt	-6	53*	8	nt
Nc1cc(Cl)ccc1C(=O)OCC(=O)NCc1cccs1	26	2	12	53*	0
COc1ccc(O)c(/C=N/N2CCCCC2)c1	30	-8	33*	6	0
O=C(CSc1nnc(-c2ccccn2)o1)Nc1cccc(Cl)c1	nt	2	-2	65*	0
O=C(CSc1ncccn1)Nc1ccc2c(c1)OCO2	7	14	-1	23	0
Cc1ccc(S(=O)(=O)Nc2cccc3c2O[C@@H](CN(C)C(=O)Nc2ccc4c(c2)OCO4)[C@@H](C)CN([C@@H](C)CO)C3=O)cc1	nt	nt	nt	73*	-1
O=C(Nc1nc(-c2ccccn2)cs1)C12CC3CC(CC(O)(C3)C1)C2	41	1	40*	nt	0
Cc1ccc(-c2csc(NC(=O)c3ccc(Br)cc3)c2C(=O)O)cc1	106*	-10	16	43	0
c1cn2c(Nc3ccc4c(c3)OCCO4)c(-c3ccc(N4CCOCC4)cc3)nc2cn1	30	0	49*	nt	0
O=C(Nc1cccc(-c2ccc(N3CCOCC3)nn2)c1)c1ccccc1Cl	107*	11	-3	54*	0
SMILES	MITF TRPM1 HTS	Vif inh	Wnt bcat act	esBAF inh	Xi reactivation
Fc1ccccc1CNc1ccc(Cl)c(Cl)c1	59	55*	nt	26	nt
Cn1c(-c2ccc([N+](=O)[O-])cc2)nc2ccccc21	34	-8	32*	6	1
Cc1ccc(Nc2nc(-c3cccnc3)cs2)cc1C	63	-12	?	37	0
O=c1[nH]c2ccc(NCc3ccc(OCc4ccccc4Cl)cc3)cc2[nH]1	83*	1	8	27	0
O=C(CCc1ccccc1)Nc1ccc(N2CCCCC2)cc1	67	-3	nt	50*	0
COc1ccc(CNC(=O)C[C@H]2CC[C@@H](NC(=O)c3cccc(F)c3)[C@@H](CO)O2)cc1	nt	nt	nt	4	0
COc1ccc(/C=C/C(=O)c2ccc[nH]2)c(OC)c1OC	nt	0	22	47*	nt
CCCc1ccc2oc(C(=O)NCCc3cnn(C)c3)c(C)c2c1	68	-12	30	47*	0
C[C@H]1CN([C@@H](C)CO)C(=O)c2cc(NC(=O)CCCCCC(=O)Nc3ccccc3N)ccc2O[C@H]1CN(C)C(=O)Nc1ccc(F)cc1	nt	nt	nt	nt	0
COc1ccc(C(=O)/C=C/c2ccccc2)c(O)c1	nt	-2	0	27	nt
C/C(=N/NC(=O)c1cc2ccccc2cc1O)C1C(=O)c2ccccc2C1=O	-5	5	-3	51*	nt
CN1CCN(C(=O)[C@H]2[C@H](CO)[C@H]3Cn4c(ccc(-c5cncnc5)c4=O)[C@H]3N2CC2CCCC2)CC1	nt	nt	nt	-7	0
CCCN1[C@@H]2c3ccc(-c4cccc(C(=O)N(C)C)c4)c(=O)n3C[C@@H]2[C@@H](CO)[C@@H]1C(=O)OC	nt	nt	nt	nt	0
C[C@H]1CN([C@@H](C)CO)C(=O)c2cccc(NC(=O)Nc3ccccc3)c2O[C@@H]1CN(C)Cc1ccncc1	nt	nt	nt	-4	0
O=C1CN(Cc2ccccc2)C[C@H]2[C@H](c3ccc(-c4ccccc4F)cc3)[C@@H](CO)N12	nt	nt	nt	nt	0
O=C(COC(=O)c1ccc(F)c(S(=O)(=O)N2CCCCC2)c1)NCc1ccc(F)cc1	8	nt	40*	-2	0
Cc1ccccc1OCc1nc(-c2ccc(NC(=O)c3cccs3)cc2)no1	57	-8	29	nt	0
O=C(NCCSc1ccccc1)c1cccnc1	56	-1	nt	58*	nt
CC(C)c1ccc(NC(=O)[C@@H]2CCC(=O)N2C2OC(=O)c3ccccc32)cc1 (some centres not stated)	46	-1	0	56*	nt
CN(CC(=O)Nc1cccc(F)c1)C(=O)c1sc2ccccc2c1Cl	16	14	-5	62*	0
COc1ccc(C)cc1NC(=O)Nc1ccc2c(c1)CCC2	5	-2	-3	nt	0
O=C(C1CC1)N1C[C@H]2[C@@H](c3ccccc31)[C@@H](CO)N2C(=O)c1ccccn1	nt	nt	nt	-2	0
CC(=O)Nc1nc(COc2ccc3ccccc3c2)cs1	65	-3	55*	31	nt
Cn1c(/C(C#N)=C(\O)c2ccc(Br)s2)nc2ccccc21	24	6	20	47*	0
COc1ccc(C(=O)C=Cc2cccs2)c(O)c1	69	14	48*	45*	0
SMILES	MITF TRPM1 HTS	Vif inh	Wnt bcat act	esBAF inh	Xi reactivation
O=C(N/N=C/c1ccc(Cl)cc1Cl)c1n[nH]c2c1CCCC2	65	1	nt	nt	1
Cc1ccc(S(=O)(=O)Nc2cccc3c2O[C@@H](CN(C)C(=O)Nc2ccc4c(c2)OCO4)[C@@H](C)CN([C@H](C)CO)C3=O)cc1	nt	nt	nt	18	0
CCCc1ccc2oc(C(=O)N(Cc3nccn3C)C(C)C)c(C)c2c1	22	-5	7	19	0
COc1cccc(-c2cc(C(=O)N3CCc4ccccc4C3)no2)c1	1	2	nt	0	nt
CCOC(=O)COn1c(=O)c(-c2cc3ccccc3o2)[n+]([O-])c2ccccc21	nt	2	21	52*	nt
Cc1noc(C)c1NC(=O)N(C)C[C@@H]1OCCCC[C@@H](C)Oc2ccc(NC(=O)c3ccncc3)cc2C(=O)N([C@H](C)CO)C[C@@H]1C	nt	nt	nt	-2	0
O=C(COc1ccccc1[N+](=O)[O-])Nc1ccc2c(c1)OCO2	61	-3	16	58*	0
